ANO1 activ = activates or potentiates the mouse TMEM16A chloride channel; HEK293 TMEM16A/YFP-H148Q/I152L, iodide quench fluorescence; stronger effect = lower value; AID 623877; actives 0.3% (n = 340,000); Q8BHY3; B-score at 10 µM;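 active means fluorescence-ratio B-score plate-corrected deviation score at least 3 library SD below zero, with starting fluorescence score within 5 deviations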;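 further: channel opened by trigger with iodide after compound preincubation; score built on the fluorescence ratio of max minus min over baseline; more negative score means more quench and so TMEM16A activation or potentiation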
CRFR2-BP antag = antagonists of CRF-binding protein/CRF-R2 receptor complex; HEK293 CRF-R2/CRF-BP, CRF-induced calcium fluorescence; inhibition, % at 11.8 µM; actives 0.59% (n = 350,000); AID 588475;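 active means inhibition of the ligand-induced calcium signal above about 50% at the single tested concentration, limit read from the data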
TAAR1 agonist = agonists of human TAAR1; Q96RJ0; CHO RD-HGA16 TAAR1, Fluo-8 calcium fluorescence; vehicle wells 0%, saturating PEA agonist 100%; activation, % at 3 µM; actives 0.99% (n = 360,000); AID 624467;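 active means activation above the mean activation of all test compounds in the run plus 3 SD, cut at about 38% in these data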
Target sequence (Q96RJ0 whole entry, looked up): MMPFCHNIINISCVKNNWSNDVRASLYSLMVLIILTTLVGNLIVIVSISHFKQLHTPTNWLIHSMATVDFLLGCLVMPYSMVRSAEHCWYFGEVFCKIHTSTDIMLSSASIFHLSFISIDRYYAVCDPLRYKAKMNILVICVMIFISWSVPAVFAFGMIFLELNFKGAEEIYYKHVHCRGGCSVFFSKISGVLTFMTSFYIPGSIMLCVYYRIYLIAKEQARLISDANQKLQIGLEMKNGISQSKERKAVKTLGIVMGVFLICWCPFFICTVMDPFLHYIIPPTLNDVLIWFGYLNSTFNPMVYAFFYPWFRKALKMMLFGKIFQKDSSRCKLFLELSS
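Test system: RD-HGA16 (CHO) cells co-expressing Gα16 and hTAAR1 / Benchmarks: DMSO vehicle as 0%, PEA at EC100 as 100% / Repeats: no replicates (n 1) / Measure: % activation from peak over basal fluorescence ratio, DMSO-to-PEA scaled / Timing: 17-24 h plating, Fluo-8 75 min 37 °C, 30 min RT / Technique: kinetic Fluo-8 calcium fluorescence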
TMEM16A inh = inhibitors of mouse TMEM16A calcium-activated chloride channel; Q8BHY3; HEK293 TMEM16A/YFP iodide influx fluorescence, ionomycin; normalized B-score (activity score, 25-100; higher = stronger inhibition) at 10 µM; actives 1.2% (n = 310,000);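 active means ratio plate-corrected score three or more library SD toward inhibition, starting fluorescence score within five deviations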;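 further: score derived from kinetic fluorescence span divided by baseline fluorescence per well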
TAAR1 antagonist = antagonists of human TAAR1; Q96RJ0; inhibition, % at 3 µM; actives 1.5% (n = 360,000); AID 624466; CHO RD-HGA16 TAAR1, Fluo-8 calcium fluorescence, antagonist;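 active means inhibition above a per-plate cutoff, the mean inhibition of test compounds on that plate plus 3 SD, cut at about 49% in these data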;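 further: 0% = DMSO plus EC80 beta-PEA response and 100% = DMSO alone without agonist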
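Assay system: CHO-derived RD-HGA16 cells stably expressing human TAAR1 plus Gα16. Timing: 140 s kinetic read after compound, 140 s after agonist. Technique: kinetic Fluo-8 calcium fluorescence measurement. Measure: % inhibition of agonist calcium response.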
CRFBP-R2 agonist = agonists of human CRF-binding protein/CRF-R2 receptor complex; AID 588473; HEK293 CRF-R2/CRF-BP, calcium dye fluorescence (FLIPR); percent of saturating CRF peptide response; activation, % at 13.2 µM; actives 0.46% (n = 350,000);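 active means activation of at least 50%, plus an integration ratio under a set limit after plate pattern correction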;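 further: plate controls were neutral control wells without compound for no effect and CRF at EC100 for full effect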
nonsel antag count = counter-screen for TAAR1 antagonists: nonselective antagonists; shares compounds with TAAR1 antagonist; counterscreen cell line, calcium fluorescence, antagonist mode; inhibition, % at 3 µM; actives 77% (n = 2,400); in the data active means inhibition above about 22%;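 further: CHO-Ga16 host cells stimulated with ATP at an EC80 level; 0% = agonist EC80 plus vehicle and 100% = vehicle without agonist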
TAAR1 ant conf = human TAAR1 antagonism, confirmed; shares compounds with TAAR1 antagonist; TAAR1-expressing cells, fluorescence antagonist read-out; inhibition, % at 3 µM; actives 40% (n = 2,400); AID 651785; in the data active means inhibition above about 49%;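 further: CHO-Ga16 host cells challenged with agonist PEA near its EC80; 0% = agonist at EC80 plus vehicle and 100% = vehicle with no agonist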
Ga16 ag counter = nonselective Ga16 agonist in TAAR1 antagonist counter-screen | AID 651953 | Ga16-expressing cells, calcium fluorescence, agonist counterscreen | actives 18% (n = 2,400) | activation, % at 3 µM | shares compounds with TAAR1 antagonist; in the data active means activation above about 12%;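 further: 0% = vehicle wells and 100% = saturating stimulus response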
TAAR1 ag counter = TAAR1 agonism, antagonist counter-screen. activation, % at 3 µM. shares compounds with TAAR1 antagonist. hTAAR1 cell line, fluorescence activation, agonist mode. actives 2% (n = 2,400); in the data active means activation above about 37%;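 further: CHO cells stably expressing TAAR1 with calcium dye readout; 0% = DMSO vehicle and 100% = full agonist response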
* = called active by the depositor. Sampled rows, rich in hits. Any-hit rate of the full collection: about 3.9%.

COc1ccc(-c2c(C#Cc3ccsc3)c3cc(-c4ccc(C(N)=O)cc4)ccc3n2C)cc1 was read as ANO1 activ inactive, CRFR2-BP antag -2, TAAR1 agonist 5, TAAR1 antagonist 102*, CRFBP-R2 agonist -1, nonsel antag count 12, TAAR1 ant conf 90*, Ga16 ag counter 0 and TAAR1 ag counter 0.
Cc1nc2ccccc2c(=O)n1/N=C/c1cn[nH]c1-c1ccccc1 was read as ANO1 activ inactive, CRFR2-BP antag 2, TAAR1 agonist 15, TMEM16A inh inactive, TAAR1 antagonist 58*, CRFBP-R2 agonist -2, nonsel antag count 27*, TAAR1 ant conf 36, Ga16 ag counter 7 and TAAR1 ag counter 8.
For Cc1cccc(NC(=O)c2oc3ccc(S(=O)(=O)N4CCOCC4)cc3c2C)c1C the results were ANO1 activ inactive, CRFR2-BP antag -82, TAAR1 agonist 18, TMEM16A inh inactive, TAAR1 antagonist 58*, CRFBP-R2 agonist 2, nonsel antag count 31*, TAAR1 ant conf 51*, Ga16 ag counter 9 and TAAR1 ag counter 9.
`O=C(c1cc(-c2cccs2)nc2ccccc12)N1CCN(S(=O)(=O)c2cccc(F)c2)CC1` gave ANO1 activ inactive, CRFR2-BP antag -23, TAAR1 agonist 15, TMEM16A inh inactive, TAAR1 antagonist 52*, CRFBP-R2 agonist 6, nonsel antag count 34*, TAAR1 ant conf 46, Ga16 ag counter 11 and TAAR1 ag counter 12.
Screening Cc1c(C(=O)N2CCOCC2)sc2nc(-c3ccccc3)cn12 returned ANO1 activ inactive, CRFR2-BP antag 0, TAAR1 agonist 10, TMEM16A inh inactive, TAAR1 antagonist -3 and CRFBP-R2 agonist -2.
`CC1(C(=O)Nc2ccc3ccccc3c2)CCC(=O)N1C1CCN(Cc2ccccc2)CC1` (stereo unspecified) gave TAAR1 agonist 2 and TAAR1 antagonist -6.
Screening CC(=O)c1ccc(OC(=O)C2CSC3(C)CCC(=O)N23)cc1 (stereo unspecified) returned ANO1 activ inactive, CRFR2-BP antag 8, TAAR1 agonist 10, TAAR1 antagonist -6 and CRFBP-R2 agonist -3.
`O=C(COC(=O)c1cc(S(=O)(=O)N2CCOCC2)c(Cl)cc1Cl)c1ccc[nH]1` gave ANO1 activ inactive, CRFR2-BP antag -2, TAAR1 agonist 22, TAAR1 antagonist 42 and CRFBP-R2 agonist -2.
Screening Cc1nn(-c2ccccc2)nc1CNC(=O)CC(C)(C)C returned ANO1 activ inactive, CRFR2-BP antag -13, TAAR1 agonist 3, TMEM16A inh inactive, TAAR1 antagonist -21 and CRFBP-R2 agonist -1.
CC(C)(C)NC(=O)NC(=O)C[n+]1ccc(Cc2ccc([N+](=O)[O-])cc2)cc1 was read as ANO1 activ inactive, CRFR2-BP antag -12, TAAR1 agonist 1, TMEM16A inh inactive, TAAR1 antagonist -11 and CRFBP-R2 agonist -1.
Cc1ccc(S(=O)(=O)Nc2cccc(C(=O)N3CCN(c4ccccc4O)CC3)c2)cc1F was read as ANO1 activ inactive, CRFR2-BP antag -17, TAAR1 agonist 20, TMEM16A inh inactive, TAAR1 antagonist 61*, CRFBP-R2 agonist 0, nonsel antag count 24*, TAAR1 ant conf 42, Ga16 ag counter 9 and TAAR1 ag counter 10.
O=c1[nH]c(Nc2ccc3c(c2)OCCO3)nnc1Cc1ccccc1 was read as ANO1 activ inactive, CRFR2-BP antag 7, TAAR1 agonist 7, TMEM16A inh inactive, TAAR1 antagonist 0 and CRFBP-R2 agonist 0.
Screening CC(C)CCNC(=O)c1cc(-c2cccs2)nc2ccccc12 returned ANO1 activ inactive, CRFR2-BP antag -13, TAAR1 agonist 8, TMEM16A inh inactive, TAAR1 antagonist 66*, CRFBP-R2 agonist 2, nonsel antag count 29*, TAAR1 ant conf 46, Ga16 ag counter 6 and TAAR1 ag counter 3.
`COc1ccc(O)c(/C=N/NC(=S)Nc2cccc(S(=O)(=O)N(C)C)c2)c1` gave ANO1 activ inactive, CRFR2-BP antag -16, TAAR1 agonist 25, TMEM16A inh inactive, TAAR1 antagonist 68*, CRFBP-R2 agonist 1, nonsel antag count 50*, TAAR1 ant conf 62*, Ga16 ag counter 19* and TAAR1 ag counter 25.
Screening C=CCSC1=C(C#N)C2(CCCCC2)C(C#N)C(=O)N1 (stereo unspecified) returned ANO1 activ inactive, CRFR2-BP antag 8, TAAR1 agonist 11, TMEM16A inh inactive, TAAR1 antagonist 1 and CRFBP-R2 agonist -1.
`COc1cc(OC)cc(C(=O)Nc2ccn(C)n2)c1` gave ANO1 activ inactive, CRFR2-BP antag -2, TAAR1 agonist 3, TAAR1 antagonist -14 and CRFBP-R2 agonist 0.
Screening CCc1ccc(NC(=O)C2=CC(c3ccc(OC)c(OC)c3)=NS(=O)(=O)N2C)cc1 returned ANO1 activ inactive, CRFR2-BP antag -6, TAAR1 agonist 6, TMEM16A inh inactive, TAAR1 antagonist 68*, CRFBP-R2 agonist 17, nonsel antag count 33*, TAAR1 ant conf 37, Ga16 ag counter 7 and TAAR1 ag counter 7.
For COc1cc(/C=C2\SC(=O)N(CC(=O)Nc3cccc(C)c3)C2=O)cc([N+](=O)[O-])c1O the results were ANO1 activ inactive, CRFR2-BP antag 28, TAAR1 agonist 6, TAAR1 antagonist -27 and CRFBP-R2 agonist -2.
c1ccc(-c2sc3ccccc3c2-c2ccc(OCCN3CCCCC3)cc2)cc1 was read as ANO1 activ inactive, CRFR2-BP antag 6, TAAR1 agonist 4, TAAR1 antagonist 3 and CRFBP-R2 agonist 3.
C=CCn1c2ccccc2c(=O)c2cc(C#CC3(O)CCCCC3)ccc21 was read as ANO1 activ inactive, CRFR2-BP antag -9, TAAR1 agonist 13, TMEM16A inh inactive, TAAR1 antagonist 66*, CRFBP-R2 agonist 0, nonsel antag count 30*, TAAR1 ant conf 46, Ga16 ag counter 5 and TAAR1 ag counter 5.

Bioassay records from PubChem.
